# Measured values published in ChEMBL document CHEMBL5614410, “Design, Synthesis, and Evaluation of p53Y220C Acetylation Targeting Chimeras (AceTACs)” (J Med Chem, 2024).
# Active and inactive are the calls of the source. No cut-off for these calls is given here.
# Columns and labels:
# [1] = tested on: CREB-binding protein/Histone acetyltransferase p300/Cellular tumor antigen p53 (Homo sapiens), P04637+Q09472+Q92793 [Y220C]; experiment: AceTAC activity at FLAG-tagged p53Y220C mutant (unknown origin ) expressed in human NCI-H1299 cells expressing p300/CBP assessed as increase in p53 acetylation at lysine 382 residue at 1 uM incubated for 24 hrs by western blot analysis; assay type: cell-based
# Summary of the method: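 NCI-H1299 cells stably expressing p53Y220C, treated 24 h at 1 or 10 μM. Lysates were Western blotted for total p53 and p53 K382ac, with vinculin as loading control. Blots are representative of at least two independent experiments.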
# [2] = tested on: CREB-binding protein/Histone acetyltransferase p300/Cellular tumor antigen p53 (Homo sapiens), P04637+Q09472+Q92793 [Y220C]; experiment: AceTAC activity at FLAG-tagged p53Y220C mutant (unknown origin) expressed in human NCI-H1299 cells expressing p300/CBP assessed as increase in p53 acetylation at lysine 382 residue at 10 uM incubated for 24 hrs by western blot analysis relative to control; assay type: cell-based
# Summary of the method: (§1)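 NCI-H1299 (p53Y220C) cells were treated at 0.1–10 μM (0.1, 0.3, 1, 3 or 10 μM) for 24 h. Lysates were Western blotted for p53 and p53K382ac, with vinculin as loading control. p53K382ac was normalised to total p53Y220C and quantified from two or three independent experiments.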
# NCI-H1299 [3] = experiment: Antiproliferative activity against human NCI-H1299 cells expressing p53Y220C mutant assessed as reduction in cell viability incubated for 3 days by WST-8 assay; assay type: functional; settings: NCI-H1299, 72 h, time 3 day
# Summary of the method: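 NCI-H1299 p53Y220C cells were exposed to compound over a concentration range for 72 h, in some runs after 72 h of control or p300 siRNA, before the viability read-out. Values are mean ± SD of three independent experiments.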
# [4] = tested on: Cellular tumor antigen p53 (Homo sapiens), P04637 [Y220C]; experiment: Stabilization of FLAG-tagged p53Y220C mutant (unknown origin) expressed in human NCI-H1299 cells assessed as upregulation of p21 mRNA expression at 3 uM incubated for 24 hrs by RT-qPCR analysis; assay type: cell-based
# Summary of the method: (§2)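 NCI-H1299 p53Y220C cells were treated with 3 μM or DMSO for 24 h, followed by RT-qPCR of p53 target genes. Each transcript was normalized to GAPDH, then expressed relative to the DMSO control. Values are mean ± SD from three independent experiments.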
# [5] = tested on: Cellular tumor antigen p53 (Homo sapiens), P04637 [Y220C]; experiment: Induction of p53Y220C mutant acetylation in human NUGC-3 cells expressing p300/CBP assessed as increase in p53 acetylation at lysine 382 residue at 1 to 10 uM incubated for 24 hrs by western blot analysis; assay type: cell-based; settings: dose 1-10 µM
# Summary of the method: (§3)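 BxPC3 or NUGC-3 cells, which endogenously carry p53Y220C, were dosed at 1, 3 or 10 μM (or DMSO) for 24 h. Lysates were immunoblotted for p53 and p53 K382ac, with vinculin loading control. Blots are representative of two independent experiments.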
# [6] = tested on: Cellular tumor antigen p53 (Homo sapiens), P04637 [Y220C]; experiment: Stabilization of FLAG-tagged p53Y220C mutant (unknown origin) expressed in human NCI-H1299 cells assessed as upregulation of GADD45A mRNA expression at 3 uM incubated for 24 hrs by RT-qPCR analysis; assay type: cell-based; summary of the method: as §2
# [7] = tested on: CREB-binding protein/Histone acetyltransferase p300/Cellular tumor antigen p53 (Homo sapiens), P04637+Q09472+Q92793 [Y220C]; experiment: Induction of interaction between FLAG-tagged p53Y220C mutant (unknown origin) and p300/CBP expressed in human NCI-H1299 cells assessed as ternary complex formation at 10 uM incubated for 24 hrs by co-immunoprecipitation analysis; assay type: cell-based
# Summary of the method: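 NCI-H1299 p53-null and p53Y220C cells were treated with DMSO or compound at 10 μM for 24 h. p53-FLAG pull-down was followed by Western blotting for associated p300. Representative of two independent experiments.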
# [8] = Cytotoxicity against human PNT2 cells assessed as inhibition of cell growth at 10 uM incubated for 72 hrs by WST-8 assay; assay type: toxicity, cell-based
# Summary of the method: (§4)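 U2OS (WT p53) or normal prostate PNT2 cells were treated for 72 h at the indicated concentrations. Viability is mean ± SD of technical triplicates from two biological experiments.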
# PNT2 = experiment: Cytotoxicity against human PNT2 cells assessed as inhibition of cell growth incubated for 72 hrs by WST-8 assay; assay type: toxicity, cell-based; settings: pnt2, 72 h; summary of the method: as §4
# [9] = tested on: Cellular tumor antigen p53 (Homo sapiens), P04637 [Y220C]; experiment: Stabilization of FLAG-tagged p53Y220C mutant (unknown origin) expressed in human NCI-H1299 cells assessed as downregulation of E2F1 mRNA expression at 3 uM incubated for 24 hrs by RT-qPCR analysis; assay type: cell-based; summary of the method: as §2
# U2OS = experiment: Cytotoxicity against human U2OS cells harboring wild type p53 assessed as inhibition of cell growth incubated for 72 hrs by WST-8 assay; assay type: toxicity, cell-based; summary of the method: as §4
# [10] = tested on: Cellular tumor antigen p53 (Homo sapiens), P04637 [Y220C]; experiment: Induction of p53Y220C mutant acetylation in human BXPC-3 cells expressing p300/CBP assessed as increase in p53 acetylation at lysine 382 residue at 1 to 10 uM incubated for 24 hrs by western blot analysis; assay type: cell-based; settings: dose 1-10 µM; summary of the method: as §3
# NCI-H1299 [11] = experiment: Antiproliferative activity against human NCI-H1299 cells expressing p53Y220C mutant and transfected with p300 siRNA assessed as reduction in cell viability at 0.47 to 15 uM incubated for 3 days by WST-8 assay; assay type: functional, cell-based; settings: dose 0.47-15 µM, time 3.0 day
# Summary of the method: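 NCI-H1299 p53Y220C cells were first transfected with p300 siRNA for 72 h, then exposed to compound across the concentration series for 72 h. Viability is mean ± SD from three independent experiments.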
# NUGC-3 = experiment: Antiproliferative activity against human NUGC-3 cells harboring p53Y220C mutant assessed as inhibition of cell growth incubated for 72 hrs by WST-8 assay; assay type: functional
# Summary of the method: (§5)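 BxPC3 or NUGC-3 cells were treated with DMSO or compound over a concentration range for 72 h before the viability read-out. Values are mean ± SD of technical triplicates from three biological experiments.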
# NCI-H1299 [12] = experiment: Antiproliferative activity against p53-null human NCI-H1299 cells assessed as reduction in cell viability at 0.47 to 15 uM incubated for 3 days by WST-8 assay; assay type: functional, cell-based; settings: dose 0.47-15 µM, time 3.0 day
# Summary of the method: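 p53-null NCI-H1299 cells were exposed to compound across the concentration series for 72 h before the viability read-out. Data are mean ± SD from three independent experiments.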
# [13] = tested on: Cellular tumor antigen p53 (Homo sapiens), P04637 [Y220C]; experiment: Stabilization of p53Y220C mutant (unknown origin) assessed as increase in melting temperature at 250 uM by […]
# BXPC-3 = experiment: Antiproliferative activity against human BXPC-3 cells harboring p53Y220C mutant assessed as inhibition of cell growth incubated for 72 hrs by WST-8 assay; assay type: functional; summary of the method: as §5
# [14] = tested on: Cellular tumor antigen p53 (Homo sapiens), P04637 [Y220C]; experiment: Induction of FLAG-tagged p53Y220C mutant acetylation (unknown origin) expressed in human NCI-H1299 cells assessed as increase in p53 acetylation at lysine 382 residue at 10 uM incubated for 24 hrs by western blot analysis relative to control; assay type: cell-based; summary of the method: as §1
# [15] = Cytotoxicity against human U2OS cells harboring wild type p53 assessed as inhibition of cell growth at 10 uM incubated for 72 hrs by WST-8 assay; assay type: toxicity, cell-based; summary of the method: as §4
# [16] = tested on: CREB-binding protein/Histone acetyltransferase p300/Cellular tumor antigen p53 (Homo sapiens), P04637+Q09472+Q92793 [Y220C]; experiment: AceTAC activity at FLAG-tagged p53Y220C mutant (unknown origin) expressed in human NCI-H1299 cells expressing p300/CBP assessed as stabilization of protein by measuring increase in aggregation temperature at 100 uM incubated for 1 hr at 32 to 50 degC by CETSA analysis; assay type: cell-based
# Summary of the method: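 For CETSA, NCI-H1299 (p53Y220C) stable cells were treated with DMSO or 100 μM compound for 1 h, then heated at 32 to 50 °C. Soluble p53 was detected by Western blot. Representative of at least two independent experiments.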
# [17] = tested on: CREB-binding protein/Histone acetyltransferase p300/Cellular tumor antigen p53 (Homo sapiens), P04637+Q09472+Q92793 [Y220C]; experiment: AceTAC activity at FLAG-tagged p53Y220C mutant (unknown origin) expressed in human NCI-H1299 cells expressing p300/CBP assessed as fold increase in p53 acetylation at lysine 382 residue at 10 uM incubated for 24 hrs by western blot analysis relative to control; assay type: cell-based
# Summary of the method: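 NCI-H1299 (p53Y220C) cells were exposed to 1, 3 and 10 μM for 24 h, then Western blotted. The K382ac signal was normalized to total p53Y220C and quantified from two independent experiments (±SD), relative to DMSO.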
# [18] = biological target: CREB-binding protein/Histone acetyltransferase p300/Cellular tumor antigen p53 (Homo sapiens, UniProt P04637+Q09472+Q92793, Y220C); experiment: AceTAC activity at FLAG-tagged p53Y220C mutant (unknown origin) expressed in human NCI-H1299 cells expressing p300/CBP assessed as increase in p53 acetylation at lysine 382 residue incubated for 24 hrs by western blot analysis; assay type: cell-based; summary of the method: as §1
# [19] = tested on: Cellular tumor antigen p53 (Homo sapiens), P04637 [Y220C]; experiment: Stabilization of p53Y220C mutant (unknown origin) assessed as increase in melting temperature by […]
SMILES,Activity [1],Activity [2],GI50 (NCI-H1299 [3]),also measured
CCn1c2ccc(CNCCCCCCCCC(=O)NCCOc3ccc(CCc4nc5cc(-c6c(C)noc6C)ccc5n4CCN4CCOCC4)cc3F)cc2c2ccc(-c3cc(C)cs3)cc21,Active,103%,5 µM,–
CCn1c2ccc(CNCCCCCC(=O)NCCOc3ccc(CCc4nc5cc(-c6c(C)noc6C)ccc5n4CCN4CCOCC4)cc3F)cc2c2ccc(-c3cc(C)cs3)cc21,Active,176%,4 µM,–
CCn1c2ccc(CNCCCCC(=O)NCCOc3ccc(CCc4nc5cc(-c6c(C)noc6C)ccc5n4CCN4CCOCC4)cc3F)cc2c2ccc(-c3cc(C)cs3)cc21,Active,202%,4 µM,–
CCn1c2ccc(CNCCOCCOCCC(=O)NCCOc3ccc(CCc4nc5cc(-c6c(C)noc6C)ccc5n4CCN4CCOCC4)cc3F)cc2c2ccc(-c3cc(C)cs3)cc21,Active,205%,4 µM,–
CCn1c2ccc(CNC)cc2c2ccc(-c3cc(C)cs3)cc21,–,–,16 µM,"Activity [4]: Active; Activity [5]: inactive; Activity [6]: Active; Activity [7]: inactive; inhibition at 72 h, 10 µM [8]: ~30%; GI50 (PNT2): > 10 µM; Activity [9]: inactive; GI50 (U2OS): > 10 µM; Activity [10]: inactive; Activity (NCI-H1299 [11]): Active; GI50 (NUGC-3): 10.1 µM; Activity (NCI-H1299 [12]): inactive; ΔTm [13]: 3.7 °C; GI50 (BXPC-3): 14 µM; Activity [14]: 26%; inhibition at 72 h, 10 µM [15]: 30%"
CCn1c2ccc(CNCCOCCOCCOCCOCCOCCC(=O)NCCOc3ccc(CCc4nc5cc(-c6c(C)noc6C)ccc5n4CCN4CCOCC4)cc3F)cc2c2ccc(-c3cc(C)cs3)cc21,Active,184%,5 µM,–
CCn1c2ccc(CNCCOCCOCCOCCOCCC(=O)NCCOc3ccc(CCc4nc5cc(-c6c(C)noc6C)ccc5n4CCN4CCOCC4)cc3F)cc2c2ccc(-c3cc(C)cs3)cc21,Active,198%,4 µM,–
COc1ccc(CCc2nc3cc(-c4c(C)noc4C)ccc3n2CCN2CCOCC2)cc1F,–,–,–,Activity [5]: inactive; Activity [10]: inactive; Activity (NUGC-3): inactive; Activity (NCI-H1299 [12]): inactive; Activity (BXPC-3): inactive
CCn1c2ccc(CNCC(=O)NCCOc3ccc(CCc4nc5cc(-c6c(C)noc6C)ccc5n4CCN4CCOCC4)cc3F)cc2c2ccc(-c3cc(C)cs3)cc21,–,60%,18 µM,–
CCn1c2ccc(CNCCOCCOCCOCCn3cc(COc4ccc(CCc5nc6cc(-c7c(C)noc7C)ccc6n5CCN5CCOCC5)cc4F)nn3)cc2c2ccc(-c3cc(C)cs3)cc21,–,–,–,ΔTm [16]: 4 °C; fold change (FC) [17]: 4; EC50 [18]: 1.87 µM
CCn1c2ccc(CNCCCCCCCC(=O)NCCOc3ccc(CCc4nc5cc(-c6c(C)noc6C)ccc5n4CCN4CCOCC4)cc3F)cc2c2ccc(-c3cc(C)cs3)cc21,Active,196%,4 µM,–
CCn1c2ccc(CNCCOCCC(=O)NCCOc3ccc(CCc4nc5cc(-c6c(C)noc6C)ccc5n4CCN4CCOCC4)cc3F)cc2c2ccc(-c3cc(C)cs3)cc21,Active,186%,4 µM,–
CCn1c2ccccc2c2cc(CNC)ccc21,–,–,–,ΔTm [19]: 1 °C
CCn1c2ccc(CNCCCCCCC(=O)NCCOc3ccc(CCc4nc5cc(-c6c(C)noc6C)ccc5n4CCN4CCOCC4)cc3F)cc2c2ccc(-c3cc(C)cs3)cc21,Active,219%,4 µM,–
CCn1c2ccc(CNCCCC(=O)NCCOc3ccc(CCc4nc5cc(-c6c(C)noc6C)ccc5n4CCN4CCOCC4)cc3F)cc2c2ccc(-c3cc(C)cs3)cc21,Active,195%,4 µM,–
CCn1c2ccc(CNCCC(=O)NCCOc3ccc(CCc4nc5cc(-c6c(C)noc6C)ccc5n4CCN4CCOCC4)cc3F)cc2c2ccc(-c3cc(C)cs3)cc21,–,70%,13 µM,–
